Source: PubChem (The Scripps Research Institute Molecular Screening Center)
An excerpt weighted towards active compounds, which were near 3.7% of everything screened.
core dimer inh: inhibitors of HCV core protein dimerization, primary screen, biochemical, TR-FRET, high-throughput. AID 1899, 2009. 0.33% of 300,000 active. TR-FRET GST/Flag-core106 dimerization, 1536-well. inhibition, % at 5 µM;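 active = inhibition above the mean of all tested compounds plus 3 SD, set per screening campaign, cut at about 45% in these data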
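test system = GST/Flag-tagged HCV core106 proteins | probe or stimulus = Eu donor and XL665 acceptor anti-tag antibodies | times = compound-protein-antibody incubation 4 h at 22.5 °C | signal = TR-FRET, excitation 340 nm, emission 617 and 671 nm | measure = percent inhibition of core106 dimerization signal | controls = wells lacking GST-core106 and wells with excess unlabelled core106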
TAAR1 ag: human TAAR1 agonists, primary screen, Fluo-8 calcium fluorescence, CHO RD-HGA16 cells; Trace amine-associated receptor 1 (Homo sapiens), Q96RJ0; vehicle wells 0%, saturating PEA agonist 100%; activation, % at 3 µM; 0.99% of 360,000 active; AID 624467, 2012;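 active = activation above the mean activation of all test compounds in the run plus 3 SD, cut at about 38% in these data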
Target sequence (Q96RJ0 whole entry, looked up): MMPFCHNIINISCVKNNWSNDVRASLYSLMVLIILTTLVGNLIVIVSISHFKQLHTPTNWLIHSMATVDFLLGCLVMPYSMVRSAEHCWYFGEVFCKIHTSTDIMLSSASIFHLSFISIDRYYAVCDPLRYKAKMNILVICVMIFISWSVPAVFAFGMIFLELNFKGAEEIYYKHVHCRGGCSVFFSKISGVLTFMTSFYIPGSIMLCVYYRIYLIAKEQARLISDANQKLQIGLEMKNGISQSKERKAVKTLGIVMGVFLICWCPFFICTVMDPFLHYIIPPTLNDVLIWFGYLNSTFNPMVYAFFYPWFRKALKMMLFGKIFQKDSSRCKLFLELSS
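Test system: RD-HGA16 (CHO) cells co-expressing Gα16 and hTAAR1 | Doses: Single dose, 3 µM | Schedule: 17-24 h seeding, 75 min 37 °C dye, 30 min RT | Evaluation: % activation from peak over basal fluorescence ratio, DMSO-to-PEA scaled | Technique: Kinetic Fluo-8 calcium fluorescence | Benchmarks: Low control DMSO, high control PEA (EC100)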
TAAR1 antag: human TAAR1 antagonists, primary screen, Fluo-8 calcium fluorescence, CHO RD-HGA16 cells; antagonist; inhibition, % at 3 µM; 1.5% of 360,000 active; AID 624466, 2012;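 active = inhibition above a per-plate cutoff, the mean inhibition of test compounds on that plate plus 3 SD, cut at about 49% in these data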;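 note: 0% = DMSO plus EC80 beta-PEA response and 100% = DMSO alone without agonist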
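Material: RD-HGA16 CHO cells with stable hTAAR1 and Gα16; Dosing: single nominal final test compound concentration of 3 µM; Schedule: seeding 17-24 h prior, 75-min 37 °C, 30-min RT dye loading; Detection: kinetic Fluo-8 calcium fluorescence measurement; Measure: % inhibition from peak post-agonist over basal fluorescence ratio; Benchmarks: vehicle and agonist controls.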
HCV NS3 hel inh: inhibitors of HCV NS3 helicase, primary screen, biochemical, Cy5 molecular beacon fluorescence | AID 1800, 2009 | NS3 helicase DNA unwinding | 0.56% of 290,000 active | inhibition, % at 10.9 µM;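 active = inhibition above the mean of all tested compounds plus 3 SD, set per campaign, cut at about 35% in these data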;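 note: 0% = DMSO wells and 100% = thioflavine S control wells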
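Control set: DMSO versus 110 µM thioflavine S; Material: NS3 helicase fragment of HCV; Measured by: Cy5 fluorescence at 0 and 60 min, beacon hairpin quenching; Read-out basis: percent inhibition from t60/t0 fluorescence ratio; Times: reaction time 60 min, 25 °C; Repeats: single replicate; Compound dosing: single dose, 10.9 µM nominal final, DMSO 0.8% final.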
rCAG binder-1: binders of r(CAG) RNA repeats, primary screen, biochemical, fluorescence; inhibition, % at 3 µM; r(CAG) RNA repeat, TO-PRO-1 dye displacement fluorescence; 1.3% of 370,000 active; AID 651821, 2012;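 active = inhibition above the plate cutoff, the mean of all test compounds on that plate plus 3 SD, cut at about 35% in these data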;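 note: 0% = DMSO alone and 100% = 100 µM mitoxantrone as full dye displacement; higher means more dye released from RNA so lower well fluorescence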
NS3 helicase cf: HCV NS3 helicase inhibitors, retest, confirmation, biochemical, Cy5 molecular beacon fluorescence, triplicate. shares compounds with HCV NS3 hel inh. NS3 helicase DNA unwinding. inhibition, % at 10.9 µM. 31% of 1,600 active. AID 1943, 2009;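 active = inhibition above the mean of all tested compounds plus 3 SD, cutoff set per campaign, cut at about 36% in these data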
FID counter trip: compounds displacing fluorescent DNA intercalator, artefact control for HCV NS3 helicase inhibitor project, biochemical, FID fluorescence, triplicate. DNA fluorescent intercalator displacement. shares compounds with HCV NS3 hel inh. inhibition, % at 7.9 µM. 4% of 1,600 active. AID 1945, 2009; in the data active = inhibition above about 37%;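 note: 0% = vehicle and 100% = reference compound; higher means more displacement of ethidium bromide from the DNA hairpin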
FID counter DR: compounds displacing fluorescent intercalator from DNA, dose response, counter-screen for HCV NS3 helicase inhibitor project, biochemical, fluorescence; shares compounds with HCV NS3 hel inh; fluorescent intercalator displacement from DNA; IC50, µM; 120 tested, under 10 active
rCAG binder conf: small molecules binding CAG repeat RNA – biochemical, fluorescence, confirmation. 70% of 4,300 active. shares compounds with rCAG binder-1. inhibition, % at 3 µM. r(CAG) RNA repeat, TO-PRO-1 dye displacement fluorescence;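 active = inhibition above a per-plate cutoff, the mean inhibition of sample wells plus 3 SD, cut at about 35% in these data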;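 note: loss of TO-PRO-1 fluorescence as compound displaces dye from 1x1 AA loop RNA; 0% = DMSO only wells and 100% = 100 µM mitoxantrone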
dCAG dye counter: displacement of TO-PRO-1 from CAG DNA duplex, counter-screen for rCAG RNA repeat binder project, biochemical, fluorescence, TO-PRO-1 dye, d(CAG) DNA oligo; inhibition, % at 3 µM; d(CAG) DNA oligo TO-PRO-1 dye displacement; 94% of 4,300 active; AID 652068, 2013; shares compounds with rCAG binder-1;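 active = inhibition above its plate's cutoff, the mean test-well inhibition plus 3 SD, cut at about 4.8% in these data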;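 note: 0% = DNA dye mix with DMSO and 100% = 100 µM mitoxantrone; hits displace the dye from DNA and so lower well fluorescence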
dCAG dye DR: inhibitors of DNA CAG/GTC TO-PRO-1 complex, dose response, counter-screen for rCAG RNA repeat binder project, biochemical, fluorescence, TO-PRO-1 dye; shares compounds with rCAG binder-1; DNA CAG/GTC duplex TO-PRO-1 dye displacement fluorescence; IC50, µM; 20% of 250 active; AID 686960, 2013; in the data active = IC50 below about 10 µM
dCAG DNA bind: TO-PRO-1 dye complex inhibitors on d(CAG) DNA, dose response, counter-screen, biochemical, fluorescence, late stage. shares compounds with rCAG binder-1. d(CAG) DNA duplex TO-PRO-1 dye displacement. IC50, µM. 80% of 30 active
rCAG binder-2: molecules binding r(CAG) RNA repeats, late stage dose response, late-stage follow-up, biochemical, fluorescence, dose response, powder samples | shares compounds with rCAG binder-1 | IC50, µM | 100% of 30 active | AID 720651, 2013 | r(CAG) RNA TO-PRO-1 dye displacement
An asterisk follows results filed as active; i = inactive; x = no result given. Unless noted, the rule behind the calls is not given here.

SMILES	core dimer inh	TAAR1 ag	TAAR1 antag	HCV NS3 hel inh	rCAG binder-1	NS3 helicase cf	FID counter trip	rCAG binder conf	dCAG dye counter	others
O=C(O)CCN1C(=O)/C(=C\c2cccc(OCc3ccccc3)c2)SC1=S	21	2	-11	-4	7	x	x	x	x
c1ccc(-c2nnnn2-c2ccccc2)cc1	x	1	-6	-9	-5	x	x	x	x
CN=C1S/C(=C\c2ccc(O)c(OC)c2)C(=O)N1C	-12	-1	-24	x	5	x	x	x	x
O=C(CCCN1C(=O)/C(=C/c2ccco2)SC1=S)Nc1cccc(C(=O)O)c1	2	0	-17	56*	68*	88*	4	45*	17*
CC(C)CN1C(=O)C[C@]2(C(=O)N(C)c3ccc(NC(=O)C(F)(F)F)cc32)C1c1ccccc1 (some centres not stated)	x	x	x	x	-1	x	x	x	x
Cc1ccccc1CN1CCN(C(=O)[C@H]2O[C@@H](n3cnc(C(N)=O)n3)[C@H](O)[C@@H]2O)CC1	x	3	-11	x	1	x	x	x	x
Cc1ccnc(NC(=O)C2CCN(S(=O)(=O)c3ccc(Cl)c(C(F)(F)F)c3)CC2)c1	2	1	-37	x	2	x	x	x	x
CC1=C(C#N)C(=O)NC(=O)/C1=C\c1ccc(-c2ccc(C)cc2[N+](=O)[O-])o1	x	7	6	40*	43*	63*	49*	73*	34*	dCAG dye DR=5.1*
C/C(=N\NC(=O)c1cc2ccccc2cc1O)c1ccc(C)o1	-7	2	-24	47*	43*	10	-9	12	6.5*
COCCn1nnnc1C(c1cccc(C#N)c1)N1CCCCCC1 (configuration not stated)	1	18	-14	0	-5	x	x	x	x
CCOC(=O)C1(Cc2ccccc2)CCN(Cc2ccnc3ccccc23)CC1	x	x	x	x	-1	x	x	x	x
COc1ccc(C(=O)O)cc1NC(=S)NC(=O)/C=C/c1ccc(C(C)C)cc1	13	0	40	43*	57*	58*	16	75*	40*
Oc1c(Br)cc(Br)c(/C=N/n2c(-c3ccccc3)n[nH]c2=S)c1Br	16	0	-13	39*	59*	69*	13	43*	14*
O=C(NNC(=O)c1cc2ccccc2cc1O)Nc1ccccc1F	-11	4	-14	46*	41*	-8	-4	22	7.2*
CNC(=S)N/N=C/c1c(C)nn(-c2ccccc2)c1Cl	6	1	6	-6	4	x	x	x	x
CC1NC(C)(C)Cc2c1ccc1ccccc21 (configuration not stated)	-2	0	-15	-2	2	x	x	x	x
Cc1ccccc1NC(=O)NC1(C(=O)N2CCOCC2)CCCCC1	-4	2	-6	7	-3	x	x	x	x
O=C(c1ccccc1)N1CCN(c2ncccn2)CC1	7	2	-26	1	-1	x	x	x	x
Cc1ccccc1Cn1cc(COC(=O)Nc2ccc(F)cc2)nn1	x	x	x	x	9	x	x	x	x
Cc1cc(NC(=O)c2ccc(NS(=O)(=O)c3ccc(C)c(C)c3)cc2)no1	x	x	x	x	12	x	x	x	x
COc1ccccc1/C=C/C1=NC(=C\C=C/c2ccccc2)/C(=O)O1	35	6	9	46*	46*	61*	-27	33	14*	FID counter DR=>79
CC(C)CSC1=NSC2=NC(=O)/C(=C\c3cccs3)C(=N)N12	-2	8	-6	37*	72*	53*	12	57*	21*	dCAG dye DR=i;dCAG DNA bind=4.3*;rCAG binder-2=1.7*
CC(C)C1Nc2c(O)cc(Cl)c([N+](=O)[O-])c2C2C=CCC21 (configuration not stated)	x	7	-37	37*	37*	58*	11	17	4
COc1ccc(NC(=S)NNc2ccc(S(=O)(=O)Nc3ccccc3C(=O)O)cc2[N+](=O)[O-])cc1	-9	-2	-18	40*	97*	83*	27	88*	61*
CC1=NN(c2cccc(C(=O)O)c2)C(=O)/C1=C\C=C\c1ccco1	39	-4	-9	42*	56*	76*	4	64*	26*
COc1cccc(OCCOc2ccc(/C=C3\C(=N)N4N=C(S(C)(=O)=O)SC4=NC3=O)cc2OC)c1	x	1	-10	48*	52*	53*	21	91*	75*
OC(c1ccccc1)(c1ccccc1)C1CCN(CCCNc2cccc(Br)c2)CC1	x	x	x	x	1	x	x	x	x
